Results on one compound are retold here after ChEMBL document CHEMBL3808358, “Rational Design of Small Peptides for Optimal Inhibition of Cyclooxygenase-2: Development of a Highly Effective Anti-Inflammatory Agent” (J Med Chem, 2016).

pIC50: −log10 of the molar value. Activity calls are given as the source filed them. The rule behind the calls is not given here. Residues, ends and D or L forms follow the SMILES beside them.

The subject of data set [1] is Mus musculus. The data set can be described thus: Analgesic activity in Swiss albino mouse assessed as reduction in capsaicin-induced paw licking at 5 to 10 mg/kg, ip dosed 30 mins before capsaicin injection measured for 10 mins in presence of nitric oxide synthase inhibitor L-NAME pre-treated 30 mins before compound dosing. The data set is classed as functional, organism-based. The procedure, abridged: (§1)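 Mice of either sex (25-35 g), 5 per group. The modulator is given 30 min before the test compound, and capsaicin 30 min after that: substance P 10 µg/kg, L-arginine 40 mg/kg, L-NAME 20 mg/kg, veratrine 125 µg/kg, A23187 20 µg/kg, glipizide 30 µg/kg. Capsaicin is 1.6 μg in 20 μL intraplantar. Paw lickings are counted for 10 min.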

In data set [2] the target is Prostaglandin G/H synthase 1 (Homo sapiens) (UniProt P23219). The data set can be described thus: Inhibition of COX1 in healthy human whole blood assessed as calcium ionophore A23187-stimulated TXB2 level at 1 uM preincubated for 60 mins followed by A23187 addition measured after 30 mins by ELISA. The data set is classed as tissue-based. The procedure, abridged: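 Fresh venous blood from a healthy volunteer is collected in EDTA. 1 mL samples receive compound, indomethacin or DMSO vehicle (final 1 μM). After 60 min, A23187 is added (final 50 μM). After 30 min, samples are centrifuged at 4 °C and TxB2 in plasma is measured by ELISA, read at 420 nm. Samples are run in duplicate.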
Chain of Prostaglandin G/H synthase 1 (Homo sapiens) (P23219 whole entry): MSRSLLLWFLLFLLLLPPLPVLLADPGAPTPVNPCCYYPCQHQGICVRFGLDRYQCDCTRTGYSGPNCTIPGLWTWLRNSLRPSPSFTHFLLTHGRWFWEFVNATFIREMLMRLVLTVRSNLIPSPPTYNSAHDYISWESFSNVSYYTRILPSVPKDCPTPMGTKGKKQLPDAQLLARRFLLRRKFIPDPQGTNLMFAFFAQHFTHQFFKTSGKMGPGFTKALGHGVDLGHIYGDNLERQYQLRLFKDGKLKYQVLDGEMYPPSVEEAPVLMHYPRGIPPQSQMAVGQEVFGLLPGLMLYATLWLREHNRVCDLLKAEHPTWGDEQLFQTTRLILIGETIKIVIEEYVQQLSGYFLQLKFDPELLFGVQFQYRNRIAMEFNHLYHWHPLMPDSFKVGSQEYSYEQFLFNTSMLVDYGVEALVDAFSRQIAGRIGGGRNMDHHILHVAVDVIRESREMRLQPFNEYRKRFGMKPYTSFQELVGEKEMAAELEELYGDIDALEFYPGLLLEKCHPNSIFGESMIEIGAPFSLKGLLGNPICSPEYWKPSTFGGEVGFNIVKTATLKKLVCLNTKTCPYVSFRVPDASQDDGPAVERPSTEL
(In general: An ELISA detects its analyte on a solid surface through an enzyme-linked reagent.)

Data set [3] has as its system Mus musculus. The data set can be described thus: Analgesic activity in Swiss albino mouse assessed as reduction in formalin-induced paw flinches in neurogenic phase at 5 mg/kg, ip dosed 30 mins before formalin injection measured up to 5 mins. The class given is functional, organism-based. The procedure, abridged: (§2)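 Swiss albino mice of either sex (25-35 g). 20 μL of 2% formalin is injected into the plantar surface of the right hind paw 30 min after treatment. Hind paw flinches are counted for the neurogenic phase (0-5 min) and the inflammatory phase (15-30 min). Results are given as mean ± SEM.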

Data set [4] deals with Mus musculus. Briefly: Analgesic activity in Swiss albino mouse assessed as reduction in formalin-induced paw flinches in inflammatory phase at 5 mg/kg, ip dosed 30 mins before formalin injection measured after 15 to 30 mins. The data set is classed as functional, organism-based. The procedure, abridged: as §2
Data set [5] relates to Mus musculus. The data set can be described thus: Analgesic activity in Swiss albino mouse assessed as reduction in capsaicin-induced paw licking at 5 to 10 mg/kg, ip dosed 30 mins before capsaicin injection measured for 10 mins in presence of substance P pre-treated 30 mins before compound dosing. The data set is classed as functional, organism-based. The essentials:
as §1

Data set [6] is described as follows: Selectivity index, ratio of IC50 for ovine COX1 to IC50 for human recombinant COX2. The essentials:
(§3)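 Ovine COX-1 and human recombinant COX-2 with heme are preincubated with inhibitor for 10 min at 37 °C. Arachidonic acid is then added for 2 min at 37 °C. Prostaglandins are quantified by competitive AChE-tracer EIA, read at 420 nm. Four concentrations (10^-5 to 10^-8 M) are tested in triplicate. IC50 is taken from the dose-response curve of the mean % inhibition.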

Data set [7] deals with Mus musculus. The data set can be described thus: Acute toxicity in Swiss albino mouse assessed as gross behavioral abnormality up to 2000 mg/kg, po administered as single dose through gavage measured continuously for first 4 hrs and periodically for 24 hrs up to 14 days. The data set is classed as organism-based. Particulars: in vivo. The essentials: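 Swiss albino mice of either sex (25-35 g), housed at 22 ± 2 °C on a 12 h light/dark cycle. Per OECD 2001 guidance, groups of three received vehicle or 50, 300 or 2000 mg Kg⁻¹ after 4 h fasting. The animals were watched continuously for the first 4 h and then periodically over 24 h for gross behavioural abnormality.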

The test system of data set [8] is Mus musculus. Briefly: Antiinflammatory activity in Swiss albino mouse assessed as reduction in carrageenan-induced paw edema by measuring paw thickness at 5 mg/kg, ip dosed 30 mins before carrageenan injection measured up to 300 mins by vernier calliper method relative to control. The data set is classed as functional.
Data set [9] concerns the target Prostaglandin G/H synthase 1 (Homo sapiens) (UniProt P23219). Briefly: Binding affinity to COX1 (unknown origin) at 100 uM by isothermal titration calorimetry. The essentials: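 Isothermal titration calorimetry in HEPES buffer, pH 7.4. The ligand stock is 100 μM in ethanol/HEPES (1:99). The syringe is stirred at 500 rpm and delivers 19 injections of 2 μL into the enzyme-containing cell at 120 s intervals. Heats from buffer-only control titrations are subtracted. The fit gives Ka, ΔH and ΔS. Run in triplicate.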
(In general: Isothermal titration calorimetry measures the heat released or taken up as one component is titrated into another.)

Data set [10] deals with Mus musculus. Briefly: Analgesic activity in Swiss albino mouse assessed as reduction in capsaicin-induced paw licking at 5 to 10 mg/kg, ip dosed 30 mins before capsaicin injection measured for 10 mins. The class given is functional, organism-based. The essentials: (§4)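 Swiss albino mice of either sex (25-35 g), kept at 22 ± 2 °C on a 12 h light/dark cycle with free food and water. 5 animals per group. Capsaicin (1.6 μg in 20 μL) is injected into the plantar surface of the hind paw. Pain is scored as the number of paw lickings over 10 min.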

Data set [11] has as its system Mus musculus. Briefly: Analgesic activity in Swiss albino mouse assessed as reduction in capsaicin-induced paw licking at 5 mg/kg, ip dosed 30 mins before capsaicin injection measured for 10 mins relative to control. The data set is classed as functional. The procedure, abridged: as §4
Data set [12] concerns Mus musculus. The data set can be described thus: Analgesic activity in Swiss albino mouse assessed as reduction in capsaicin-induced paw licking at 5 to 10 mg/kg, ip dosed 30 mins before capsaicin injection measured for 10 mins in presence of […] A23187 pre-treated 30 mins before compound dosing. The data set is classed as functional, organism-based. The essentials:
as §1

The subject of data set [13] is Mus musculus. The data set can be described thus: Analgesic activity in Swiss albino mouse assessed as reduction in capsaicin-induced paw licking at 5 to 10 mg/kg, ip dosed 30 mins before capsaicin injection measured for 10 mins in presence of nitric oxide precursor L-arginine pre-treated 30 mins before compound dosing. The data set is classed as functional, organism-based. The essentials: as §1

In data set [14] the target is T1, Prostaglandin G/H synthase 1 (Ovis aries, UniProt P05979).
T1 sequence (P05979 whole entry): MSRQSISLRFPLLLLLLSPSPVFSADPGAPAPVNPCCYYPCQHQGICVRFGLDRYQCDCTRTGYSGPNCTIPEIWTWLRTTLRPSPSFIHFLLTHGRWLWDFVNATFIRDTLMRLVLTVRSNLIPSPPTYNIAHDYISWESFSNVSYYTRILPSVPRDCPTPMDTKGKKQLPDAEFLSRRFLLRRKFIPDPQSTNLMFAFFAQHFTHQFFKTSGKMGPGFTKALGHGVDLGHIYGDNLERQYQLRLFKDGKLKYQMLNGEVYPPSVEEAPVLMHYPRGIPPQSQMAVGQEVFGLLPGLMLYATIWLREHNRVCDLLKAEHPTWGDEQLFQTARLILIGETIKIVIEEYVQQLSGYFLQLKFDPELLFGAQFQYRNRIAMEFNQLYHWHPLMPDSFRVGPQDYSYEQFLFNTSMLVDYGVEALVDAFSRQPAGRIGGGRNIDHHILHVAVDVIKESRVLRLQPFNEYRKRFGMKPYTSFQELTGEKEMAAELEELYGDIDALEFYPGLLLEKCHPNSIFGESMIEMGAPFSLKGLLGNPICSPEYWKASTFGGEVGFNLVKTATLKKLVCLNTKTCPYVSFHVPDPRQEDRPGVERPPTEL
The data set can be described thus: Inhibition of ovine COX1 assessed as reduction in PGH2-derived PGF2alpha using arachidonic acid as substrate preincubated for 10 mins followed by substrate addition measured after 2 mins by enzyme immunoassay. The procedure, abridged: as §3

The inhibition in vivo is how much of the control response was suppressed. One may read the pIC50 as the IC50 on a negative log10 scale, so that one unit is a factor of ten. For the compound `COC(=O)[C@H](CC(C)C)NC(=O)[C@H](Cc1ccccc1)NC(=O)CNC(=O)CN` (H-GGFL-OMe), the outcome in [1], in data set [4], in [10] and in data set [12] was Active. In addition, the Activity in data set [2] is 5.8 ng/mL; in data set [7] it was “Non-toxic”. Moreover, the result in data set [3], in data set [5] and in data set [13] was inactive. Further, the Ratio IC50 in [6] came out at 100. Besides, the inhibition in vivo at 5 mg/kg in [8] amounted to 60%; in data set [11], 80%. In data set [9], this compound displayed a Ka of 0.41 ×10³ /M. In [14], the negative-log IC50 (pIC50) is 5.22.
